The results in this text go back to ChEMBL document CHEMBL4385599, “Neutral sphingomyelinase 2 inhibitors based on the 4-(1H-imidazol-2-yl)-2,6-dialkoxyphenol scaffold” (Eur J Med Chem, 2019).

The nature of data set [1]: Selectivity index, ratio of IC50 for horseradish peroxidase to IC50 for Inhibition of human recombinant nSMase expressed in HEK293 cells. Format: cell-based.
Data set [2] concerns the target T1, Sphingomyelin phosphodiesterase 3 (Homo sapiens, UniProt Q9NY59).
T1 sequence (Q9NY59 whole entry): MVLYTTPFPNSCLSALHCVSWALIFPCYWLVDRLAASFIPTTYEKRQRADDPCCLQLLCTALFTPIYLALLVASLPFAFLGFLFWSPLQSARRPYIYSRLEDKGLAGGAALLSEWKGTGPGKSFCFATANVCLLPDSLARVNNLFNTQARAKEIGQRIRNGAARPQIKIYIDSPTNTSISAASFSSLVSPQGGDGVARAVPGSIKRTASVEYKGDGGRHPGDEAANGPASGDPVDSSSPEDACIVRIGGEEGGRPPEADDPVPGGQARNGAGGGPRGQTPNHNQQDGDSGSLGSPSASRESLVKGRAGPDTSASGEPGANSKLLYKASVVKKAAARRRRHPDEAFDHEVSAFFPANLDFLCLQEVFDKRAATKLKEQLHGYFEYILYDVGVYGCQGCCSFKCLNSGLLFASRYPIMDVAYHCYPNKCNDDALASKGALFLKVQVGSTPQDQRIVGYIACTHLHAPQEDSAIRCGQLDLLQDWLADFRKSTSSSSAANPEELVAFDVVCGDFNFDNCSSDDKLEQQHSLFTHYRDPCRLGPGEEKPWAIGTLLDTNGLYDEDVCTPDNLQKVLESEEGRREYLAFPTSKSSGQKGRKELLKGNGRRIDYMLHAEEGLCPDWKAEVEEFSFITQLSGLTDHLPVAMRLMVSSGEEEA
Briefly: Inhibition of human recombinant nSMase expressed in HEK293 cells using sphingomyelin as substrate by alkaline phosphatase, choline oxidase and horseradish peroxidase dependent H2O2 detection based fluorescence coupled assay. The essentials: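 Fluorescence-based coupled assay with human recombinant nSMase2, alkaline phosphatase and choline oxidase; IC50 values are mean ± SD of at least three experiments.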

A short description of data set [3]: Metabolic stability in mouse liver microsomes assessed as parent compound remaining at 5 uM in presence of NADPH regenerating system measured after 1 hr by LC/MS/MS method. Format: ADME, Microsome. (In general: Liver microsomes are a subcellular fraction often used to study metabolism.)
The species entered for data set [4] is Homo sapiens. Briefly: Selectivity index, ratio of IC50 for choline oxidase (unknown origin) to IC50 for Inhibition of human recombinant nSMase expressed in HEK293 cells. Format: cell-based.
The species entered for data set [5] is Homo sapiens. Put plainly: Selectivity index, ratio of IC50 for alkaline phosphatase (unknown origin) to IC50 for Inhibition of human recombinant nSMase expressed in HEK293 cells. Type of data set: cell-based.
Data set [6] is described as follows: Metabolic stability in human liver microsomes assessed as parent compound remaining at 5 uM in presence of NADPH regenerating system measured after 1 hr by LC/MS/MS method. Type of data set: ADME, Microsome.
Data set [7] is described as follows: Metabolic stability in mouse liver microsomes assessed as parent compound remaining in presence of UDPGA at 5 uM measured after 1 hr by LC/MS/MS method. Format: ADME, Microsome. In outline:
(§1)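 Glucuronidation: compound in 50 mM Tris-HCl pH 7.5 with microsomes 0.5 mg/mL, 8 mM MgCl2, 25 μg/mL alamethicin, preincubated at 37 °C; started with UDPGA 2 mM final, triplicate; 60 min; quenched with cold acetonitrile plus internal standard; parent remaining by LC/MS/MS; cofactor-free controls.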

Data set [8] in a line: Ratio of drug level in brain to plasma in CD-1 mouse at 10 mg/kg, po measured after 2 hrs by UPLC and LC-MS/MS analysis. Format: ADME, organism-based. The essentials: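 Male CD-1 mice (25–30 g), single oral gavage 10 mg/kg in 5% DMSO, 5% polysorbate 80, 90% saline; 3 mice per time point, sacrificed at 0.5 and 2 h. Cardiac blood into heparin, plasma by centrifugation; brains flash frozen. Acetonitrile extraction with losartan internal standard; quantified by UPLC–LC-MS/MS against calibration curves in naïve plasma/brain matrix.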

A short description of data set [9]: Metabolic stability in human liver microsomes assessed as parent compound remaining in presence of UDPGA at 5 uM measured after 1 hr by LC/MS/MS method. Type of data set: ADME, Microsome. In outline:
as §1

Broadly, the IC50 is the midpoint of a concentration-inhibition curve. Turning to `CCOc1cc(-c2nc(-c3ccccc3)c(-c3cccs3)[nH]2)cc(OCC)c1O`, the Ratio IC50 (in [1]; in the data set listed under Homo sapiens [4]; in the data set listed under Homo sapiens [5]) was > 5 throughout. For the same molecule, the IC50 in data set [2] turned out to be 10 nM. The Stability in [3] is on record as 35%.
As to `COc1cc(-c2nc(-c3ccccc3)c(C(C)C)[nH]2)cc(OC)c1O`, the Ratio IC50 (in data set [1]; in the data set listed under Homo sapiens [4]; in the data set filed under Homo sapiens [5]) was > 5 in each case. In addition, the IC50 in data set [2] was 70 nM. The Stability in data set [3] is listed as 94%; in [6] it was > 95%.
`COc1cc(-c2nc(-c3cccs3)c(-c3ccccc3)[nH]2)cc(OC)c1O`: the Stability is 67% in data set [7], 50% in data set [9], 95% in [3] and 95% in data set [6]. For the same molecule, in data set [8], the BPR was 17%.
For `COc1ccc(-c2nc(-c3cc(OC)c(O)c(OC)c3)[nH]c2-c2ccc(OC)cc2)cc1`, the Ratio IC50 (in data set [1]; in the data set filed under Homo sapiens [4]; in the data set listed under Homo sapiens [5]) was > 5 each time. For the same molecule, the Stability in data set [3] is 73%; in [6], 75%.
With `COc1cc(-c2nc(-c3cccs3)c(C)[nH]2)cc(OC)c1O`, the Ratio IC50 (in data set [1]; in the data set filed under Homo sapiens [4]; in the data set listed under Homo sapiens [5]) was > 5 throughout. Besides, the IC50 in data set [2] stood at 20 nM. Besides, the values for the Stability in [3] and in [6] were 95% and 73%, respectively.
On to `COc1cc(-c2nc(-c3ccc(C)cc3)c(-c3ccc(C)cc3)[nH]2)cc(OC)c1O`, for which the Ratio IC50 (in data set [1]; in the data set filed under Homo sapiens [4]; in the data set filed under Homo sapiens [5]) was > 5 in each case. Also, the IC50 in [2] was determined as 70 nM. The Stability in [3] and in data set [6] was > 95% throughout.
With `COc1cc(-c2nc(-c3ccccc3)c(-c3ccccc3)[nH]2)cc(OC)c1O`, the Ratio IC50 (in data set [1]; in the data set listed under Homo sapiens [4]; in the data set filed under Homo sapiens [5]) was > 5 each time. Besides, the Stability in [3] and in data set [6] was > 95% each time.
Regarding `Oc1c(OCC(F)(F)F)cc(-c2nc(-c3ccccc3)c(-c3cccs3)[nH]2)cc1OCC(F)(F)F`, the Ratio IC50 (in data set [1]; in the data set listed under Homo sapiens [4]; in the data set listed under Homo sapiens [5]) was > 5 each time. Further, the IC50 in data set [2] was found to be 70 nM. For the same molecule, the Stability in [3] is given as > 95%; in [6], 94%.
For `CCc1nc(-c2cc(OC)c(O)c(OC)c2)[nH]c1CC`, the Ratio IC50 (in data set [1]; in the data set filed under Homo sapiens [4]; in the data set listed under Homo sapiens [5]) was > 5 throughout. In addition, the IC50 in data set [2] came out at 120 nM. Also, the results for the Stability in data set [3] and in data set [6] were 75% and > 95%, respectively.
Consider `COc1cc(-c2nccs2)cc(OC)c1O`, for which the Ratio IC50 (in data set [1]; in the data set filed under Homo sapiens [4]; in the data set filed under Homo sapiens [5]) was < 5 each time. Also, the concentration for half-maximal inhibition (IC50) in data set [2] was 20000 nM.
Regarding `CC(C)Oc1cc(-c2nc(-c3ccccc3)c(-c3cccs3)[nH]2)cc(OC(C)C)c1O`, the Stability in [7] is reported as > 95%; in data set [3], 4%. Further, the Ratio IC50 (in data set [1]; in the data set filed under Homo sapiens [4]; in the data set filed under Homo sapiens [5]) was > 5 each time. Further, the IC50 in data set [2] was determined as 40 nM.
In the case of `COc1cc(-c2nc(C)c(-c3ccccc3)[nH]2)cc(OC)c1O`, the Ratio IC50 (in data set [1]; in the data set listed under Homo sapiens [4]; in the data set listed under Homo sapiens [5]) was > 5 each time. Also, the results for the Stability in data set [3] and in data set [6] were 82% and 95%, respectively.
